ChEMBL document CHEMBL4680231, “A glutathione-responsive photosensitizer with fluorescence resonance energy transfer characteristics for imaging-guided targeting photodynamic therapy” (Eur J Med Chem, 2020)
Active and inactive are the calls of the source. The calls are words filed in the database; no cut-off is given here.

What was measured:
Primary lung fibroblast = experiment: Induction of ROS generation in human HELF cells at 10 uM incubated for 12 hrs irradiated with 20 mW cm^-2 light in presence of GSH by DCFH-DA staining based confocal laser scanning microscopic method; format: functional, cell-based
Procedure, shortened: (§1)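 Cells were seeded in confocal dishes overnight. Pretreatment was GSH 5 mM in DMEM for 2 h, or vitamin C 100 μM for 1 h, before compound at 10 μM for 12 h. DCFH-DA was added for 1 h, then 5 PBS washes and transfer to serum-free, phenol red-free DMEM. Cells were irradiated at 670 nm, 20 mW·cm⁻², for 3 min. Confocal imaging used λex 488 nm for DCF and 633 nm for the photosensitizer.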

HeLa = experiment: Induction of ROS generation in human HeLa cells at 10 uM incubated for 12 hrs irradiated with 20 mW cm^-2 light in presence of vitamin C by DCFH-DA staining based confocal laser scanning microscopic method; format: functional, cell-based; procedure, shortened: as §1
[1] = Prodrug activation in human HeLa cells assessed as increase in fluorescence at 10 uM after 8 hrs in presence of GSH by confocal laser scanning microscopic method; format: cell-based
Procedure, shortened: (§2)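 Cells (10^5 per confocal dish) were seeded in DMEM overnight at 37 °C, 5% CO2. They were pretreated with 5 mM GSH in DMEM, or medium alone, for 2 h, then washed. Compound at 10 μM was added for 8 h. Intracellular fluorescence was read by confocal microscopy (excitation 633 nm) or by flow cytometry under the same conditions.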

[2] = Prodrug activation in HELF cells assessed as increase in fluorescence at 10 uM after 8 hrs by confocal laser scanning microscopic method; format: cell-based; settings: human, primary lung fibroblast; procedure, shortened: as §2
H22 [3] = experiment: (§3) Photodynamic antitumor activity against mouse H22 cells implanted in Kunming mouse assessed as increase in necrotic cells in tumour at 2 mg/kg, iv administered at […] post-implantation followed by irradiated with 100 mW/cm2 […] and measured up to 15 days by H and E staining based microscopic method; format: functional, organism-based; settings: time 15.0 day
Procedure, shortened: (§4)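 Mice carried subcutaneous H22 tumours of about 50 mm³ and were randomised into 5 groups of 5. They received saline or compound at 2 mg/kg (100 μL) i.v. on days 1, 4 and 7. Light groups were irradiated at 670 nm, 100 mW/cm², 12 h after each dose. Tumour volume and body weight were recorded daily for 15 days. Tumours were then excised and weighed, fixed in 4% paraformaldehyde, paraffin-embedded and H&E stained. Apoptotic and necrotic areas were scored microscopically.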

[4] = Prodrug activation in mouse H22 cells assessed as increase in fluorescence at 10 uM after 8 hrs in presence of GSH by flow cytometric analysis; format: cell-based; settings: h22, 8 h; procedure, shortened: as §2
[5] = Prodrug activation in human HeLa cells assessed as increase in fluorescence at 10 uM after 8 hrs in presence of GSH by flow cytometric analysis; format: cell-based; procedure, shortened: as §2
[6] = Drug uptake in Kunming mouse implanted with H22 cells at 2 mg/kg, iv and measured up to 24 hrs by FMT assay; format: ADME, organism-based; settings: in vivo
Procedure, shortened: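 Mice carried subcutaneous back tumours from H22 cells (10^7 cells/mL, 100 μL), used at about 50 mm³. They received a single tail-vein injection of 2 mg/kg (200 μL), with saline as control, 3 mice per group. Whole-body fluorescence molecular tomography was taken at 0, 2, 6, 12 and 24 h. At 24 h, tumour, heart, liver, spleen, lung and kidney were imaged ex vivo.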

[7] = Prodrug activation in mouse H22 cells assessed as increase in fluorescence at 10 uM after 8 hrs by flow cytometric analysis; format: cell-based; settings: h22, 8 h; procedure, shortened: as §2
H22 [8] = experiment: Cytotoxicity against mouse H22 cells assessed as reduction cell viability preincubated for 24 hrs in dark condition followed by irradiated with 20 mW cm^-2 light by MTT assay; format: functional, cell-based
Procedure, shortened: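 MTT assay. About 6000 cells per well were seeded and left overnight at 37 °C, 5% CO2. Compound was added at a range of concentrations in DMEM (1% DMSO, 0.05% Tween 80) for 24 h in the dark, then the medium was replaced. Irradiated wells received a 670 nm LED at 20 mW·cm⁻² for 2 min (2.4 J·cm⁻²); dark wells were not irradiated. Cells were incubated overnight, then MTT for 4 h, DMSO added, OD read at 490 nm. Three independent experiments, each in sextuplicate. IC50 is the concentration killing 50% of cells.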

[9] = Prodrug activation in mouse H22 cells assessed as increase in fluorescence at 10 uM after 8 hrs by confocal laser scanning microscopic method; format: cell-based; settings: h22, 8 h; procedure, shortened: as §2
[10] = Prodrug activation in DMF at 10 uM incubated for 720 mins in presence of 2 uM GSH by fluorescence spectroscopic analysis; settings: 12 h
[11] = Prodrug activation in DMF at 10 uM incubated for 720 mins in presence of 10 mM GSH by fluorescence spectroscopic analysis; settings: 12 h
H22 [12] = experiment: as §3, with “apoptotic” for “necrotic”; format: functional, organism-based; settings: time 15.0 day; procedure, shortened: as §4
H22 [13] = experiment: Induction of ROS generation in mouse H22 cells at 10 uM incubated for 12 hrs irradiated with 20 mW cm^-2 light in presence of vitamin C by DCFH-DA staining based confocal laser scanning microscopic method; format: functional, cell-based; procedure, shortened: as §1
[14] = Prodrug activation in human HeLa cells assessed as increase in fluorescence at 10 uM after 8 hrs by confocal laser scanning microscopic method; format: cell-based; procedure, shortened: as §2
[15] = Photoactivity of compound in DMF assessed as singlet oxygen generation at 10 uM irradiated with 20 mW cm^-2 light by DMA based fluorescence assay; format: functional
[16] = Drug localization in mitochondria of human A549 cells assessed as GSH mediated cleavage at 10 uM after 12 hrs by Mito-Tracker Green dye based confocal laser scanning microscopic method; format: ADME; settings: a549, 12 h
Procedure, shortened: (§5)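 Cells were seeded in confocal dishes overnight, then given compound at 10 μM for 12 h. Staining was DAPI for 20 min, or Lyso-Tracker Red or Mito-Tracker Green for 60 min, followed by 5 PBS washes. Images were taken by confocal microscopy with excitation/detection of 405/425-475 nm (DAPI), 543/550-620 nm (Lyso) and 488/510-570 nm (Mito). Colocalization was judged from line intensity profiles.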

[17] = Drug localization in lysosome of human A549 cells assessed as GSH mediated cleavage at 10 uM after 12 hrs by Lyso-Tracker Red dye based confocal laser scanning microscopic method; format: ADME, subcellular; settings: a549, 12 h; procedure, shortened: as §5
[18] = Prodrug activation in DMF assessed as pseudo-first-order kinetics at 10 uM incubated for 720 mins in presence of 10 mM GSH by fluorescence spectroscopic analysis; settings: 12 h
[19] = Drug localization in nucleus of human A549 cells assessed as GSH mediated cleavage at 10 uM after 12 hrs by DAPI dye based confocal laser scanning microscopic method; format: ADME, subcellular; settings: a549, 12 h; procedure, shortened: as §5

Row | Drug metabolism [1] | Drug metabolism [2] | Drug metabolism [4] | Drug metabolism [5] | Drug metabolism [7] | Drug metabolism [9] | Drug metabolism [14] | Compound | Activity (Primary lung fibroblast) | Activity (HeLa) | Activity (H22 [3]) | Activity (H22 [12]) | Activity (H22 [13]) | Drug metabolism [15] | further results
1 | Metabolite_Notdetected | Metabolite_Notdetected | Metabolite_Notdetected | Metabolite_Notdetected | Metabolite_Notdetected | Metabolite_Notdetected | Metabolite_Notdetected | COCCOCCOCCOc1ccc(/C=C/C2=[N+]3C(=C(c4ccc(OCc5cn(CCCCCCn6cc(COc7ccc(C8=C9C(C)=CC(/C=C/c%10ccc(N(C)C)cc%10)=[N+]9[B-](F)(F)n9c(/C=C/c%10ccc(N(C)C)cc%10)cc(C)c98)cc7)nn6)nn5)cc4)c4c(C)c(I)c(/C=C/c5ccc(OCCOCCOCCOC)cc5)n4[B-]3(F)F)C(C)=C2I)cc1 | inactive | inactive | Active | Active | inactive | Metabolite not detected | Drug uptake [6]: Active; Activity (H22 [8]): inactive; Drug metabolism [10]: Metabolite_Notdetected; Drug metabolism [11]: Metabolite_Notdetected
2 | Metabolite_Detected | Metabolite_Notdetected | Metabolite_Detected | Metabolite_Detected | Metabolite_Detected | Metabolite_Detected | Metabolite_Detected | COCCOCCOCCOc1ccc(/C=C/C2=[N+]3C(=C(c4ccc(OCc5cn(CCSSCCn6cc(COc7ccc(C8=C9C(C)=CC(/C=C/c%10ccc(N(C)C)cc%10)=[N+]9[B-](F)(F)n9c(/C=C/c%10ccc(N(C)C)cc%10)cc(C)c98)cc7)nn6)nn5)cc4)c4c(C)c(I)c(/C=C/c5ccc(OCCOCCOCCOC)cc5)n4[B-]3(F)F)C(C)=C2I)cc1 | Active | inactive | Active | Active | inactive | Metabolite not detected | Drug uptake [16]: Active; IC50 (H22 [8]; H22, light or radiation study): 0.48 µM; Drug uptake [17]: Active; K [18]: 5.8 10^-3/min; Drug uptake [19]: Not Active
